Data reported in the M2OR odorant receptor database.

Key:
Conditions in all cases: stereoisomer not certain
[1] = molecular target: T1, UniProt Q7TRX0
T1 sequence (whole entry): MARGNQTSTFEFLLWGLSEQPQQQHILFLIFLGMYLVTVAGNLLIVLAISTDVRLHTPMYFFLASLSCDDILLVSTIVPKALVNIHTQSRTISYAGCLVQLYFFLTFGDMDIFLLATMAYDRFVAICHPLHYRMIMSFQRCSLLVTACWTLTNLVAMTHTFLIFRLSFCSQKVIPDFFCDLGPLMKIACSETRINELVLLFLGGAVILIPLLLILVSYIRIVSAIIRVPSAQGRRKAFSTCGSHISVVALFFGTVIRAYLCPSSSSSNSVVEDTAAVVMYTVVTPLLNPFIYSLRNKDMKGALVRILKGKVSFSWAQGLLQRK
In short: (§1)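 Transient luciferase assays in mammalian cell lines were common, though methods varied by source. The values come from published papers and their supplementary material, with extra details from the original authors when needed. Responsive refers to a measured signal the original authors judged statistically different from baseline, and non-responsive (inactive) to the remainder.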

[2] = molecular target: T2, UniProt Q8VF43
T2 sequence (whole entry): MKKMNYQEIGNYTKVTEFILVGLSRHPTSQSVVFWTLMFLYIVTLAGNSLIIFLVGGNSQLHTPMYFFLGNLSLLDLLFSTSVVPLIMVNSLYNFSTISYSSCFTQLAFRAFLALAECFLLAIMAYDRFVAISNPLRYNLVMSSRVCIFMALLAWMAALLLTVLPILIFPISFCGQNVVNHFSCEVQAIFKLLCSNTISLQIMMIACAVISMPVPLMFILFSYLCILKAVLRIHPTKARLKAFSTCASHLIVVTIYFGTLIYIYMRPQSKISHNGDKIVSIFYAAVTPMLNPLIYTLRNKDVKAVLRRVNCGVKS
In short: as §1

[3] = molecular target: T3, UniProt Q8VF52
T3 sequence (whole entry): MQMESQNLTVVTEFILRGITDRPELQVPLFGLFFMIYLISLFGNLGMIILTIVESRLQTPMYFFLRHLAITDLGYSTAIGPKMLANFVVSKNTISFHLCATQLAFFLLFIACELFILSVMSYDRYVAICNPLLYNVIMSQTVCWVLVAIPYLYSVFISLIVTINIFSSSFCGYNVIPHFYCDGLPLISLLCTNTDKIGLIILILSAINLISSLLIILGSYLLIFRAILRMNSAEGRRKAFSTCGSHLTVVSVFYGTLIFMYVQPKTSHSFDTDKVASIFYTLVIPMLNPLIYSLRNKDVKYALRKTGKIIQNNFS
In short: as §1

[4] = molecular target: T4, UniProt Q8VFM8
T4 sequence (whole entry): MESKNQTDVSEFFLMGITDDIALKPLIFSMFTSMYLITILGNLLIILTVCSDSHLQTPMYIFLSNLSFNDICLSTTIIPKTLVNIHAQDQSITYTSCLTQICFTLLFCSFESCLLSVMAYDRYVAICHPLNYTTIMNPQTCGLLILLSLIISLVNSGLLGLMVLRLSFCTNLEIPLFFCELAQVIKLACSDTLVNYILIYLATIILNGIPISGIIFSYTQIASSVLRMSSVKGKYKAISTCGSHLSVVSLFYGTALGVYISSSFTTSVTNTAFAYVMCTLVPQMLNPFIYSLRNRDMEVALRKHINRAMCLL
In short: as §1

[5] = molecular target: T5, UniProt Q8VFP5
T5 sequence (whole entry): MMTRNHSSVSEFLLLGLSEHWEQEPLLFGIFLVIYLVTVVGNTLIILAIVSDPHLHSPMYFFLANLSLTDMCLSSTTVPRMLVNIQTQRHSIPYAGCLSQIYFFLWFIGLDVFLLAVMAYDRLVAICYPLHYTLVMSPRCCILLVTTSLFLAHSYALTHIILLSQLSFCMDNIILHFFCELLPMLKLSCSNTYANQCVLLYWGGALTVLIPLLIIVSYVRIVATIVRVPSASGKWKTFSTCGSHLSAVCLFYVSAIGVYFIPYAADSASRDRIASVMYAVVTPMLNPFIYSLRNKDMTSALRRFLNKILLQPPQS
In short: as §1

[6] = molecular target: T6, UniProt Q8VG01
T6 sequence (whole entry): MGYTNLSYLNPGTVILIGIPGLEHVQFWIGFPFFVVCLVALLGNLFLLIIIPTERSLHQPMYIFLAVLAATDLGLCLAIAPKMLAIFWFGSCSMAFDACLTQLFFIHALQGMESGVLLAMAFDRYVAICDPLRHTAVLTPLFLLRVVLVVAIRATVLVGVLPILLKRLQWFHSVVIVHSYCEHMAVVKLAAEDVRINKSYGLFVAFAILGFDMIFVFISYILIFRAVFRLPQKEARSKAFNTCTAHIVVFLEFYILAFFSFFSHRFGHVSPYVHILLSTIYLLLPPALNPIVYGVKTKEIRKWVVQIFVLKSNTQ
In short: as §1

[7] = molecular target: T7, UniProt Q8VG27
T7 sequence (whole entry): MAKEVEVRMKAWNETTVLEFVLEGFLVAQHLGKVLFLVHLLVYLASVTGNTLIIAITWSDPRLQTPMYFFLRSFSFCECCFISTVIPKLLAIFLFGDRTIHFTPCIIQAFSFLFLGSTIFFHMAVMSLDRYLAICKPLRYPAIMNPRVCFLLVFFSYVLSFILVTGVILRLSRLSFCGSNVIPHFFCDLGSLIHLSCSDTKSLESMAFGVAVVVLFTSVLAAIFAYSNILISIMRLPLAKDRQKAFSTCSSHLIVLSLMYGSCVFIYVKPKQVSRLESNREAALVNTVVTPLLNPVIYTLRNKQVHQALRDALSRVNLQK
In short: as §1

[8] = molecular target: T8, UniProt Q7TRW1
T8 sequence (whole entry): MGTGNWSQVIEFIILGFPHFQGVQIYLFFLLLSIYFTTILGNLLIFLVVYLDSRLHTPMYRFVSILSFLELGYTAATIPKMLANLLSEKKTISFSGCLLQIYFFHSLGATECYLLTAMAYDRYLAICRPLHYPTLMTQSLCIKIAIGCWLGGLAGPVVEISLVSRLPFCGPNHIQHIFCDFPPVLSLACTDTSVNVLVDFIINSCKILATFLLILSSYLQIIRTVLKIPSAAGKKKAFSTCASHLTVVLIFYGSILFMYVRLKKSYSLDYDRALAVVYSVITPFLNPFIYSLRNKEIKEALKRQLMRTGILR
In short: as §1

[9] = molecular target: T9, UniProt Q8VEU7
T9 sequence (whole entry): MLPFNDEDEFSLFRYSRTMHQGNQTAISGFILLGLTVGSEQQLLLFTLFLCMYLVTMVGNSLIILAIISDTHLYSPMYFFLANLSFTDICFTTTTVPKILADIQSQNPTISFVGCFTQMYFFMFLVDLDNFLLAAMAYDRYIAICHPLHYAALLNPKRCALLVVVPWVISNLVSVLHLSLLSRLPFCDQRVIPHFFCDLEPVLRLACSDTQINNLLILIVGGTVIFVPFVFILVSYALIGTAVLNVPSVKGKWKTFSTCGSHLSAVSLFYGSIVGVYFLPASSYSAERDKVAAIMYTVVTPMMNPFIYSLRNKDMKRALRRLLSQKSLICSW
In short: as §1

[10] = molecular target: T10, UniProt Q8VF05
T10 sequence (whole entry): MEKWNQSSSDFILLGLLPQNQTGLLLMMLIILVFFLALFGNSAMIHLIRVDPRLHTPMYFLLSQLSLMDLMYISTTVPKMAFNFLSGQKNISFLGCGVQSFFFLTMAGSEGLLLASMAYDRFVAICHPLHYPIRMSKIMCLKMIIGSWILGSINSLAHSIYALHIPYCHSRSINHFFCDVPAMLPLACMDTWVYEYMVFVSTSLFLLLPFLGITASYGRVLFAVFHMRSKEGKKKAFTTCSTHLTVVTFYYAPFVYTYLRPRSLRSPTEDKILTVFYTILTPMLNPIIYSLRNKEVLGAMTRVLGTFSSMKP
In short: as §1

[11] = molecular target: T11, UniProt Q8VF24
T11 sequence (whole entry): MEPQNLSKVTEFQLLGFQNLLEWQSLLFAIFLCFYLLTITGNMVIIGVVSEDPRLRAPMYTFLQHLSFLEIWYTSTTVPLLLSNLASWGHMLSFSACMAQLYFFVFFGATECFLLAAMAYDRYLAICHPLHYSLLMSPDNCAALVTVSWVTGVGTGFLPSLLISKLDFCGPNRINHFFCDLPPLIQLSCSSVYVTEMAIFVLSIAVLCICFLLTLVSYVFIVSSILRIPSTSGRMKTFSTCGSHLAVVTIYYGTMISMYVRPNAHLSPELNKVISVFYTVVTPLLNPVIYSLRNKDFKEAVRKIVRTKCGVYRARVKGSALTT
In short: as §1

[12] = molecular target: T12, UniProt Q8VF44
T12 sequence (whole entry): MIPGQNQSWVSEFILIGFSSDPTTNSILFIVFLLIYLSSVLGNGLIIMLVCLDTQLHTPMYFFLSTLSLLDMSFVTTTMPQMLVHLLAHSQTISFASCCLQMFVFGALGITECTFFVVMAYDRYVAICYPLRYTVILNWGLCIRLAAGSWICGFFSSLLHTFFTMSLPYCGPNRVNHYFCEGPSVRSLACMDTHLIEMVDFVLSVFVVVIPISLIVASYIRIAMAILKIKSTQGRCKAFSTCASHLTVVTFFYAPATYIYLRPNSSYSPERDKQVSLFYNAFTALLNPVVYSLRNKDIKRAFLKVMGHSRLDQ
In short: as §1

[13] = molecular target: T13, UniProt Q8VFG6
T13 sequence (whole entry): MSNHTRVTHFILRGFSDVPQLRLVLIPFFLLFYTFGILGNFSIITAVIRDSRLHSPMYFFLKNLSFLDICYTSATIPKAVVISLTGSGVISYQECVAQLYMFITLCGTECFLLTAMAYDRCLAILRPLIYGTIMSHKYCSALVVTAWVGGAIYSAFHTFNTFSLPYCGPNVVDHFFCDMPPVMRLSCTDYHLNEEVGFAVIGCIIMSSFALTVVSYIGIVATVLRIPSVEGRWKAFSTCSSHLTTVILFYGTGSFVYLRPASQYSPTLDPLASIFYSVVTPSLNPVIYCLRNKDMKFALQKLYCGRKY
In short: as §1

[14] = molecular target: T14, UniProt Q8VFZ6
T14 sequence (whole entry): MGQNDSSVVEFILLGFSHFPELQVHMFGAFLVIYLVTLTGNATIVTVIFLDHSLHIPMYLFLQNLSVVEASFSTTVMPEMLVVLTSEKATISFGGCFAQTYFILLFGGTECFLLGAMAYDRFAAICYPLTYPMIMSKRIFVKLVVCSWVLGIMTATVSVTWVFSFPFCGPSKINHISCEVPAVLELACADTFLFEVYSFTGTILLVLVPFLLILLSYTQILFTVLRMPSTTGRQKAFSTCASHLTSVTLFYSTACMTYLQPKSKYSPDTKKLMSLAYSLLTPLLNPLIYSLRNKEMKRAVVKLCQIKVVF
In short: as §1

[15] = molecular target: T15, UniProt Q8VG22
T15 sequence (whole entry): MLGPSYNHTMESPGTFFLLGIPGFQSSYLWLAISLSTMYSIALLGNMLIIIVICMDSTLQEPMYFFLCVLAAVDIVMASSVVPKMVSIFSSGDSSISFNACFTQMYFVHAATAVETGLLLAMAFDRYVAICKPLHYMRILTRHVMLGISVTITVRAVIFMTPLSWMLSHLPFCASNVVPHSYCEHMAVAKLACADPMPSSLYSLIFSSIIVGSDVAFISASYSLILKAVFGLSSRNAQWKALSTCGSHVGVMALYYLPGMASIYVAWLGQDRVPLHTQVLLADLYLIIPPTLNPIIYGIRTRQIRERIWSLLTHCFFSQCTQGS
In short: as §1

[16] = molecular target: T16, UniProt Q8VG49
T16 sequence (whole entry): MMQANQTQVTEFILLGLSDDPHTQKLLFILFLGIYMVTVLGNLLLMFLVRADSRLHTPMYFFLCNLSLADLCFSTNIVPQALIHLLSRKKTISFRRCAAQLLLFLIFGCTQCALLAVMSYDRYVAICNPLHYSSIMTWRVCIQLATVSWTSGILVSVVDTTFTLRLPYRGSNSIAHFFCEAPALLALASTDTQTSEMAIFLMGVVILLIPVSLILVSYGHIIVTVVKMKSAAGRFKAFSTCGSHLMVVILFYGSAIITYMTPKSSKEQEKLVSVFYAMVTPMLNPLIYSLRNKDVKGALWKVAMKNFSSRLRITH
In short: as §1
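Also: active if original authors judged signal statistically different from baseline.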

| SMILES | odorant receptor agonist call [1] | odorant receptor agonist call [2] | odorant receptor agonist call [3] | odorant receptor agonist call [4] | odorant receptor agonist call [5] | odorant receptor agonist call [6] | odorant receptor agonist call [7] | odorant receptor agonist call [8] | odorant receptor agonist call [9] | odorant receptor agonist call [10] | odorant receptor agonist call [11] | odorant receptor agonist call [12] | odorant receptor agonist call [13] | odorant receptor agonist call [14] | odorant receptor agonist call [15] | odorant receptor agonist call [16] |
| --- | --- | --- | --- | --- | --- | --- | --- | --- | --- | --- | --- | --- | --- | --- | --- | --- |
| CCCCCCC(Br)C(=O)O (stereo not drawn) | inactive | inactive | inactive | inactive | inactive | active | inactive | – | – | – | – | – | – | – | – | – |
| O=Cc1ccccc1 | inactive | inactive | inactive | inactive | inactive | inactive | inactive | – | – | – | – | – | – | – | – | – |
| CCC1CCC(=O)O1 (stereo not drawn) | – | – | inactive | – | – | inactive | – | inactive | inactive | active | inactive | inactive | inactive | inactive | inactive | inactive |
| C=CCOC(=O)Cc1ccccc1 | inactive | inactive | inactive | inactive | inactive | inactive | inactive | inactive | inactive | active | inactive | inactive | active | active | inactive | inactive |
| CC(C=O)Cc1ccc2c(c1)OCO2 (stereo not drawn) | inactive | inactive | inactive | inactive | inactive | inactive | inactive | – | – | – | – | – | – | – | – | – |
| O=CC=Cc1ccccc1 | inactive | inactive | inactive | inactive | inactive | inactive | inactive | – | – | – | – | – | – | – | – | – |
| C=CCc1ccccc1 | – | – | inactive | – | – | inactive | – | active | inactive | inactive | inactive | inactive | inactive | inactive | inactive | inactive |
| COc1ccc(C=O)cc1 | inactive | inactive | inactive | inactive | inactive | inactive | inactive | – | – | – | – | – | – | – | – | – |
